Experimental data published in ChEMBL document CHEMBL6109076, “Design and synthesis of novel thioether analogs as promising antiviral agents: In vitro activity against enteroviruses of interest” (Eur J Med Chem, 2025).

Key:
Human echovirus 30 = assay: Antiviral activity against Echovirus 30 strain UVE/E-30/2013/FR/4-MRS2013 infected in human MRC5 cells assessed as […]; format: functional, organism-based, Echovirus E30; details: Enterovirus B, UVE/E-30/2013/FR/4-MRS2013, MRC5
Method in brief: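 MRC-5 cells seeded the day before infection in assay medium with 2.5 % FBS. After 24 h, compounds added as eight ½ dilutions, then virus added. On day 3 post-infection, supernatant harvested and viral RNA quantified by RT-qPCR (pan-enterovirus probe/primers, synthetic RNA standard curve). Inhibition calculated relative to four virus control wells per plate. EC50 obtained by nonlinear regression (log(inhibitor) vs response, variable slope, three parameters); two independent experiments.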

[1] = Cytotoxicity against human MRC5 cells; format: toxicity, cell-based
Method in brief: (§1)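 CC50 was measured in parallel on compound-treated uninfected cells, run alongside the antiviral assay. Cells were seeded one day ahead in assay medium with 2.5 % FBS (RD at 50000 cells/well) and held at 37 °C, 5 % CO2; MRC-5 were grown in BME with 10 % FBS. Compounds were added as eight ½ dilutions. CC50 came from nonlinear regression (log(inhibitor) vs response, variable slope, three parameters); median ± std of two independent experiments.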

[2] = Selectivity index, ratio of CC50 for cytotoxicity against human MRC5 cells to EC50 for antiviral activity against Enterovirus A71 infected in human MRC5 cells; format: toxicity, cell-based; details: read-out: Selectivity Index
[3] = Selectivity index, ratio of CC50 for cytotoxicity against human MRC5 cells to EC50 for antiviral activity against Coxsackievirus A24 UVE/CV-A24/2010/LA/HFMK14 infected in human MRC5 cells; format: toxicity, cell-based; details: read-out: Selectivity Index
Method in brief: (§2)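 In MRC-5 cells, SI = CC50/EC50. EC50 comes from the 3-day RT-qPCR viral RNA inhibition assay with eight ½ dilutions. CC50 was measured in parallel on compound-treated uninfected MRC-5 cells. Both values derived by nonlinear regression (three-parameter, variable slope); two independent experiments.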

Coxsackievirus = assay: Antiviral activity against Coxsackievirus A24 UVE/CV-A24/2010/LA/HFMK14 infected in human MRC5 cells assessed as […]; format: functional, organism-based; details: UVE/CV-A24/2010/LA/HFMK14, MRC5
Enterovirus A71 [4] = assay: Antiviral activity against Enterovirus A71 Laos2011 HFMD18T infected in human RD cells assessed as reduction in viral replication incubated for 72 hrs by RT-qPCR analysis; format: functional, organism-based; details: Enterovirus A
[5] = Cytotoxicity against human RD cells; format: toxicity, cell-based; method in brief: as §1
[6] = Selectivity index, ratio of CC50 for cytotoxicity against human RD cells to EC50 for antiviral activity against Enterovirus A71 infected in human RD cells
Enterovirus A71 [7] = assay: Antiviral activity against Enterovirus A71 Laos2011 HFMD18T infected in human MRC5 cells assessed as reduction in viral replication incubated for 72 hrs by RT-qPCR analysis; format: functional, organism-based; details: Enterovirus A, MRC5, 72 h
[8] = Cytotoxicity against Chinese hamster CHO cells
Enterovirus A71 [9] = assay: Antiviral activity against Enterovirus A71 Laos2011 HFMD18T infected in human RD cells assessed as RNA copies measured per ml of supernatant at 10 uM pretreated 1 hr before infection measured after 72 hrs relative to control; format: functional
Enterovirus A71 [10] = assay: Antiviral activity against Enterovirus A71 Laos2011 HFMD18T infected in human RD cells assessed as inhibition of viral RNA copies measured per ml of supernatant at 10 uM treated 4 hr post infection measured after 72 hrs; format: functional; details: Enterovirus A
Enterovirus A71 [11] = assay: Antiviral activity against Enterovirus A71 Laos2011 HFMD18T infected in human RD cells assessed as inhibition of viral RNA measured per ml of supernatant at 10 uM pretreated 1 hr before infection measured after 72 hrs; format: functional; details: Enterovirus A
[12] = Selectivity index, ratio of CC50 for cytotoxicity against human MRC5 cells to EC50 for antiviral activity against Echovirus 30 strain UVE/E-30/2013/FR/4-MRS2013 infected in human MRC5 cells; format: toxicity, cell-based; details: read-out: Selectivity Index; method in brief: as §2
Enterovirus A71 [13] = assay: Antiviral activity against Enterovirus A71 Laos2011 HFMD18T infected in human RD cells assessed as RNA copies measured per ml of supernatant at 10 uM treated 4 hr post infection measured after 72 hrs; format: functional
Enterovirus A71 [14] = assay: Antiviral activity against Enterovirus A71 Laos2011 HFMD18T infected in human RD cells assessed as RNA copies measured per ml of supernatant at 10 uM treated 1 hr post infection measured after 72 hrs
Enterovirus A71 [15] = assay: Antiviral activity against Enterovirus A71 Laos2011 HFMD18T infected in human RD cells assessed as RNA copies measured per ml of supernatant at 10 uM treated at time of infection measured after 72 hrs; format: functional
Enterovirus A71 [16] = assay: Antiviral activity against Enterovirus A71 Laos2011 HFMD18T infected in human RD cells assessed as inhibition of viral RNA copies measured per ml of supernatant at 10 uM measured after 72 hrs; details: Enterovirus A
Enterovirus A71 [17] = assay: Antiviral activity against Enterovirus A71 Laos2011 HFMD18T infected in human RD cells assessed as inhibition of viral RNA copies measured per ml of supernatant at 10 uM treated at time of infection measured after 72 hrs; format: functional; details: Enterovirus A

Row | SMILES | EC50 (Enterovirus A71 [4]) [µM] | CC50 [5] [µM] | selectivity ratio [6] | EC50 (Enterovirus A71 [7]) [µM] | other results
1 | OCc1ccc(-c2ccc(SCc3ccc(-n4cncn4)cc3)nc2)cc1 |  |  |  |  | EC50 (Human echovirus 30): > 40 µM; CC50 [1]: > 40 µM; selectivity ratio [2]: > 181; selectivity ratio [3]: > 1.7; EC50 (Coxsackievirus): 23.2 µM
2 | OCc1cccc(-c2ccc(SCc3ccc(-n4cncn4)cc3)nc2)c1 | 2.78 | > 40 | > 14 | 22 | CC50 [1]: > 40 µM; selectivity ratio [2]: > 1.8
3 | c1ncn(-c2ccc(CSc3ccc(-c4ccc5cn[nH]c5c4)cc3)cc2)n1 | > 40 |  |  |  | 
4 | c1ccc2oc(-c3ccc(SCc4ccc(-n5cncn5)cc4)cc3)cc2c1 | > 40 |  |  |  | 
5 | Cn1cc(-c2ccc(CSc3ccc(-c4ccc5ccccc5c4)cn3)cc2)cn1 | 12 | > 40 | > 3.3 | 22.4 | CC50 [1]: > 40 µM; selectivity ratio [2]: > 1.8
6 | CN(C)c1ncc(-c2ccc(CSc3ccc(-c4ccc(CO)cc4)cn3)cc2)cn1 | > 40 |  |  |  | 
7 | O=C1NC(SCc2ccc(-n3cncn3)cc2)=N/C1=C\c1c[nH]c2ccccc12 | 4.65 | 96.3 | 20.7 | > 40 | CC50 [8]: 33.6 µM
8 | c1ccc2cc(-c3ccc(SCc4ccc(-n5cncn5)cc4)nc3)ccc2c1 | 1.86 | 23.5 | 15.4 | 3.25 | EC50 (Human echovirus 30): 0.4 µM; Activity (Enterovirus A71 [9]): 1.5 log10/ml; inhibition at 10 µM (Enterovirus A71 [10]): < 90%; CC50 [1]: > 40 µM; inhibition at 10 µM (Enterovirus A71 [11]): > 90%; selectivity ratio [12]: > 100; CC50 [8]: 43.2 µM; Activity (Enterovirus A71 [13]): 0.7 log10/ml; Activity (Enterovirus A71 [14]): 1.14 log10/ml; selectivity ratio [2]: > 12; selectivity ratio [3]: > 40; Activity (Enterovirus A71 [15]): 1.25 log10/ml; EC50 (Coxsackievirus): 0.99 µM; inhibition at 10 µM (Enterovirus A71 [16]): > 90%; inhibition at 10 µM (Enterovirus A71 [17]): > 90%
9 | c1ccc2cc(-c3ccc(SCc4ccc(-n5cncn5)cc4)cc3)ncc2c1 | 4.3 | 30.5 | 6.62 | 1.15 | EC50 (Human echovirus 30): 0.41 µM; CC50 [1]: > 40 µM; selectivity ratio [12]: > 100; CC50 [8]: 31.3 µM; selectivity ratio [2]: > 25; selectivity ratio [3]: > 32; EC50 (Coxsackievirus): 1.22 µM
10 | Cn1cc(-c2ccc(SCc3ccc(-n4cncn4)cc3)nc2)cn1 | 4.38 |  |  | 0.57 | 
11 | CCNc1ncc(-c2ccc(CSc3ccc(-c4ccc(CO)cc4)cn3)cc2)cn1 | > 40 |  |  |  | 
12 | OCc1ccc(-c2ccc(SCc3ccc(-c4cnc(N5CCOCC5)nc4)cc3)nc2)cc1 | > 40 |  |  |  | 
13 | Nc1ncc(-c2ccc(CSc3ccc(-c4ccc(CO)cc4)cn3)cc2)cn1 | 24.7 | 44.7 | 1.81 | < 0.37 | CC50 [1]: > 20 µM; CC50 [8]: 36.9 µM; selectivity ratio [2]: > 54
14 | c1ccc(Cn2cc(-c3ccc(CSc4ccc(-c5ccc6ccccc6c5)cn4)cc3)cn2)cc1 | 22.3 |  |  |  | 
15 | CN1CCN(c2ncc(-c3ccc(CSc4ccc(-c5ccc(CO)cc5)cn4)cc3)cn2)CC1 | > 40 |  |  |  | 
16 | c1ccc2cc(-c3ccc(SCc4ccc(-n5cncn5)cc4)cc3)ccc2c1 | > 40 |  |  |  | 
17 | c1ncn(-c2ccc(CSc3ccc(-c4ccc5[nH]ccc5c4)cc3)cc2)n1 | > 40 |  |  |  | 
18 | CN(C)c1ccc(-c2ccc(CSc3ccc(-c4ccc5ccccc5c4)cn3)cc2)cc1 | > 40 |  |  |  | 
19 | Cc1noc(C)c1-c1ccc(CSc2ccc(-c3ccc4ccccc4c3)cn2)cc1 | 22.3 | > 40 | > 1.8 | > 40 | 
20 | CN(C)c1cccc(-c2ccc(CSc3ccc(-c4ccc5ccccc5c4)cn3)cc2)c1 | > 40 |  |  |  | 
21 | c1ccc2cc(-c3ccc(SCc4ccc(-n5cncn5)cc4)nc3)ncc2c1 | 22.1 | > 40 | > 1.8 | > 20 | 
22 | COc1ncc(-c2ccc(CSc3ccc(-c4ccc(CO)cc4)cn3)cc2)cn1 | > 40 |  |  |  | 
23 | c1ccc2c(-c3ccc(SCc4ccc(-n5cncn5)cc4)nc3)cccc2c1 | > 40 |  |  |  | 
24 | CCOc1noc2cc(OCCC3CCN(c4ccc(C)nn4)CC3)ccc12 [VAPENDAVIR] |  | > 63 |  |  | CC50 [1]: > 20 µM
